According to ChEMBL document CHEMBL1127563, “Novel acyl-CoA:cholesterol acyltransferase inhibitors. Synthesis and biological activity of 3-quinolylurea derivatives” (J Med Chem, 1994):
Values joined by “and” are separate entries in the source; they are usually repeats but may differ in a detail not shown here. Equal values may be shown once.

Assays:
[1] = molecular target: T1, Sterol O-acyltransferase 1 (Rattus norvegicus, UniProt O70536); assay: Inhibitory activity against acyl coenzyme A:cholesterol acyltransferase in rat microsomes; parameters: species or system Microsome
T1 sequence (O70536 whole entry): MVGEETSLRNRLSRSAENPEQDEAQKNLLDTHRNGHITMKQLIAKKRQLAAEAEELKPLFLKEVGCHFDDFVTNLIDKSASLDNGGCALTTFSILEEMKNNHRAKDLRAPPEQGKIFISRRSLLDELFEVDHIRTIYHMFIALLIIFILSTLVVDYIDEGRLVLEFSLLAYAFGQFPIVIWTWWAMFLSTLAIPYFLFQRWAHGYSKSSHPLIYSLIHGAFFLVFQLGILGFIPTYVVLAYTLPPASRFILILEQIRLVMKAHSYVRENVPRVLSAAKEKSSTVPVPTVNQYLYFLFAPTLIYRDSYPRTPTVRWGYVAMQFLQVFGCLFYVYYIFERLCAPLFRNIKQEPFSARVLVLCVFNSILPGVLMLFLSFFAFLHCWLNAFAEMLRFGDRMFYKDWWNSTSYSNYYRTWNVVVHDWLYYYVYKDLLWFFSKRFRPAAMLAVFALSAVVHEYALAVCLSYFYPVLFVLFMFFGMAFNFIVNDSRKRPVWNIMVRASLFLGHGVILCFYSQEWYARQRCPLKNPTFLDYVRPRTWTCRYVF
Outline: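 Rat intestinal mucosal microsomes (male Sprague–Dawley, 6 weeks), 0.2 mg protein preincubated at 37 °C for 15 min in 0.154 M phosphate buffer with fatty-acid-free BSA and compound in DMSO; cholesteryl ester formation from [1-14C]oleoyl-CoA and endogenous cholesterol by scintillation counting. IC50 from inhibition curves.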

[2] = molecular target: T2, Sterol O-acyltransferase 1 (Rattus norvegicus) (UniProt O70536); assay: Inhibitory activity against acyl coenzyme A:cholesterol acyltransferase at 10 e-6 M in rat microsomes; conditions: Microsome
T2 sequence (whole entry): T1 sequence (O70536 whole entry)
Outline: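 Intestinal mucosal microsomes from male 6-week-old Sprague–Dawley rats (100800g pellet); 0.2 mg protein preincubated 15 min at 37 °C in 0.154 M phosphate buffer with fatty-acid-free BSA, compound in DMSO added before preincubation at 1 μM final. Labeled cholesteryl ester from [1-14C]oleoyl-CoA and endogenous cholesterol, scraped and scintillation counted; % inhibition.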

Cricetinae gen. sp. [3] = assay: Plamsa cholesterol leval was measured in hamsters at 0.0001% cholesterol diet as a dietary admixture; assay type: functional, organism-based
Outline: (§1)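 Male Golden hamsters, 10 weeks old, were fed either a stock diet or a cholesterol diet. The compound was mixed into the diet at 0.0001%, 0.0003% or 0.001% and given for 14 days. Animals were housed individually at 23 ± 1 °C and were not fasted. Blood was taken from the orbital sinus, and plasma cholesterol was measured enzymatically.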

Cricetinae gen. sp. [4] = assay: Plamsa cholesterol leval was measured in hamsters at 0.001% cholesterol diet as a dietary admixture; assay type: functional, organism-based; outline: as §1
Cricetinae gen. sp. [5] = assay: Plamsa cholesterol leval was measured in hamsters at 0.0003% cholesterol diet as a dietary admixture; conditions: Mesocricetus auratus

Row | SMILES | IC50 [1] [µM] | inhibition [2] [%] | Plasma cholesterol (Cricetinae gen. sp. [3]) | Plasma cholesterol (Cricetinae gen. sp. [4]) | Plasma cholesterol (Cricetinae gen. sp. [5]) [mg/dL]
1 | Cc1cc(Cl)c2ncc(NC(=O)Nc3ccc(F)cc3F)c(-c3ccccc3Cl)c2c1 | 0.0089 | 97.6 |  |  | 
2 | Cc1cc(Cl)cc2c(-c3ccccc3Cl)c(NC(=O)Nc3ccc(F)cc3F)cnc12 | 0.012 | 97.6 |  |  | 
3 | Cc1cc2ncc(NC(=O)Nc3ccc(F)cc3F)c(-c3ccccc3Cl)c2cc1C | 0.0058 | 99.6 | 169 mg/dL and 279 mg/dL | 95 mg/dL and 213 mg/dL | 245
4 | CN(C(=O)Nc1cnc2ccc(Cl)cc2c1-c1ccccc1)c1ccc(F)cc1F | > 1 | 9.4 |  |  | 
5 | CSc1ccc2ncc(NC(=O)Nc3ccc(F)cc3F)c(-c3ccccc3)c2c1 |  | 87.8 |  |  | 
6 | Cc1cc(C)c2ncc(NC(=O)Nc3ccc(F)cc3F)c(-c3ccccc3C)c2c1 | 0.012 | 98.5 |  |  | 
7 | Cc1ccc2ncc(NC(=O)Nc3ccc(F)cc3F)c(-c3ccccc3Cl)c2c1 | 0.0168 | 98.5 |  |  | 
8 | Cc1cccc2ncc(NC(=O)Nc3ccc(F)cc3F)c(-c3ccccc3Cl)c12 | 0.149 | 87.3 |  |  | 
9 | O=C(Nc1ccc(Cl)cc1)Nc1cnc2ccc(Cl)cc2c1-c1ccccc1 | 1.3 | 51.5 |  |  | 
10 | O=C(Nc1ccc(F)cc1F)Nc1cnc2ccc(Cl)cc2c1-c1ccccc1Cl | 0.0212 | 98 |  |  | 
11 | Cc1ccc(-c2c(NC(=O)Nc3ccc(F)cc3F)cnc3ccc(Cl)cc23)cc1 | 0.16 | 87.4 |  |  | 
12 | CCc1ccc2ncc(NC(=O)Nc3ccc(F)cc3F)c(-c3ccccc3Cl)c2c1 | 0.014 | 99.2 |  |  | 
13 | Cc1cc(C)c2ncc(NC(=O)Nc3c(C(C)C)cccc3C(C)C)c(-c3ccccc3Cl)c2c1 | 0.028 | 98 |  |  | 
14 | O=C(Nc1ccc(F)cc1F)Nc1cnc2ccc(C(F)(F)F)cc2c1-c1ccccc1 |  | 90.1 |  |  | 
15 | COc1ccc(-c2c(NC(=O)Nc3ccc(F)cc3F)cnc3ccc(Cl)cc23)cc1 | 0.121 | 92.7 |  |  | 
16 | COc1ccc(NC(=O)Nc2cnc3ccc(Cl)cc3c2-c2ccccc2)c(OC)c1 | 0.864 | 47.6 |  |  | 
17 | Cc1cc(C)c2ncc(NC(=O)Nc3c(F)cc(F)cc3F)c(-c3ccccc3Cl)c2c1 | 0.015 | 97.3 |  |  | 
18 | O=C(Nc1ccc(F)cc1F)Nc1cnc2ccc(Cl)cc2c1-c1ccccc1 | 0.215 | 88.3 |  |  | 

Row | SMILES | IC50 [1] [µM] | inhibition [2] [%] | Plasma cholesterol (Cricetinae gen. sp. [3]) | Plasma cholesterol (Cricetinae gen. sp. [4]) | Plasma cholesterol (Cricetinae gen. sp. [5]) [mg/dL]
19 | O=C(Nc1ccc(F)cc1F)Nc1cnc2ccc(Br)cc2c1-c1ccccc1 |  | 85.5 |  |  | 
20 | COc1ccc2ncc(NC(=O)Nc3ccc(F)cc3F)c(-c3ccccc3)c2c1 |  | 85.9 |  |  | 
21 | CC(C)c1ccc2ncc(NC(=O)Nc3ccc(F)cc3F)c(-c3ccccc3Cl)c2c1 | 0.014 | 99.3 |  |  | 
22 | Cc1cc(C)c2ncc(NC(=O)Nc3ccc(F)cc3F)c(-c3ccccc3Cl)c2c1 | 0.0092 | 98.9 |  |  | 
23 | COc1ccccc1-c1c(NC(=O)Nc2ccc(F)cc2F)cnc2ccc(Cl)cc12 | 0.024 | 98.2 |  |  | 
24 | O=C(Nc1ccccc1)Nc1cnc2ccc(Cl)cc2c1-c1ccccc1 | > 1 | 5 |  |  | 
25 | O=C(Nc1ccc(F)cc1F)Nc1cnc2ccc(Cl)cc2c1-c1cccc(Cl)c1 | 0.0906 | 88.5 |  |  | 
26 | CCCCN(C(=O)Nc1ccc(F)cc1F)c1cnc2ccc(Cl)cc2c1-c1ccccc1 |  | 61.6 |  |  | 
27 | CC(C)c1ccc2ncc(NC(=O)Nc3ccc(F)cc3F)c(-c3ccccc3)c2c1 |  | 91.6 |  |  | 
28 | Cc1ccccc1-c1c(NC(=O)Nc2ccc(F)cc2F)cnc2ccc(Cl)cc12 | 0.0287 | 97.2 |  |  | 
29 | Cc1cc(C)c2nc(C)c(NC(=O)Nc3ccc(F)cc3F)c(-c3ccccc3Cl)c2c1 |  | 85.4 |  |  | 
30 | O=C(Nc1ccc(F)cc1F)Nc1cnc2ccccc2c1-c1ccccc1Cl | 0.125 | 91.8 |  |  | 
31 | Cc1ccc2ncc(NC(=O)Nc3ccc(F)cc3F)c(-c3ccccc3)c2c1 |  | 84.5 |  |  | 
32 | O=C(Nc1ccc(F)cc1F)Nc1cnc2ccc(Cl)cc2c1-c1ccc(Cl)cc1 | 0.534 | 77 |  |  | 
33 | O=C(Nc1ccccc1F)Nc1cnc2ccc(Cl)cc2c1-c1ccccc1 | 0.929 | 75 |  |  | 
34 | Cc1ccc2ncc(NC(=O)Nc3ccc(F)cc3F)c(-c3ccccc3C)c2c1 | 0.0217 | 96.9 |  |  | 
35 | O=C(Nc1ccc(F)cc1)Nc1cnc2ccc(Cl)cc2c1-c1ccccc1 | 0.8 | 66.5 |  |  | 
36 | Cc1cc2c(-c3ccccc3C)c(NC(=O)Nc3ccc(F)cc3F)cnc2cc1Cl | 0.0093 | 98.6 |  |  | 
